Columns and labels:
[1] = Half life period of compound was determined after peroral administration; assay type: ADME, organism-based; conditions: rat, in vivo, po
Procedure, shortened: (§1)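 Rats, n = 3 per route, dosed by iv injection at 3 mg/kg or oral gavage at 5 mg/kg. Plasma analysed by LC/MS–MS with LXA₄ as internal standard on a C18 column (10–80% gradient over 2 min). For methyl ester dosing, the plasma acid formed by hydrolysis was the analyte quantified. Outputs: T1/2, clearance, AUCall, Cmax, Tmax, F.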

[2] = Half life period of compound was determined at a dose of 3 mg/kg by intravenous administration; assay type: ADME, organism-based; parameters: dose 3 mg/kg, route intravenous; conditions: rat, in vivo; procedure, shortened: as §1
[3] = Tmax was measured in rats after peroral administration at 5 mg/kg; assay type: ADME, organism-based; parameters: dose 5 mg/kg, route oral; conditions: rat, in vivo, po; procedure, shortened: as §1
Rattus norvegicus = experiment: Compound clearance in rats was measured after intravenous administration at 3 mg/kg; assay type: ADME, organism-based; parameters: dose 3 mg/kg, route intravenous; conditions: in vivo; procedure, shortened: as §1
[4] = Oral bioavailability in rat; assay type: ADME, organism-based; conditions: in vivo; procedure, shortened: as §1
[5] = Area under curve after intravenous administration at 3 mg/kg; assay type: ADME, organism-based; parameters: dose 3 mg/kg, route intravenous; conditions: rat, in vivo; procedure, shortened: as §1
Mus musculus = experiment: (§2) Inhibition of the edema formation by compound was determined in mice; assay type: functional, organism-based
Procedure, shortened: (§3)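 Mice given ionophore on the ear with topical coapplication of compound at 100, 300 and 600 µg/cm², vehicle and ionophore controls alongside. Euthanized at 24 h. Ear weight taken as edema. Peroxidase (granulocytes) and elastase (neutrophils) activities measured in ear homogenates. N = 8–10 mice per group, mean ± SEM.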

[6] = Bioavailability value of compound in rats was determined after peroral administration; assay type: ADME, organism-based; conditions: rat, in vivo, po; procedure, shortened: as §1
[7] = Half life period of compound was determined after intravenous administration at 2 mg/kg; assay type: ADME, organism-based, Canis lupus familiaris; parameters: dose 2 mg/kg, route intravenous; conditions: dog, in vivo
Procedure, shortened: (§4)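 Dogs dosed iv at 2 mg/kg or orally at 2 mg/kg. Plasma parameters derived were half-life, Cmax, Tmax and oral bioavailability (F).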

[8] = Bioavailability of compound in dog was determined after peroral administration; assay type: ADME, organism-based, Canis lupus familiaris; conditions: in vivo, po; procedure, shortened: as §4
[9] = Half life period of compound was determined after peroral administration at 2 mg/kg; assay type: ADME, organism-based, Canis lupus familiaris; parameters: dose 2 mg/kg, route oral; conditions: dog, in vivo, po; procedure, shortened: as §4
[10] = F value of compound in rats was determined after peroral administration; assay type: ADME, organism-based; conditions: rat, in vivo, po; procedure, shortened: as §1
Mus sp. = experiment: as §2; assay type: functional, organism-based; procedure, shortened: as §3

half-life [1] [h]	half-life [2] [h]	Tmax [3] [h]	Cl (Rattus norvegicus) [mL/min/kg]	bioavailability [4] [%]	AUC [5] [ng·h/mL]	IC50 (Mus musculus) [ug cm**-2]	bioavailability [6] [%]	half-life [7] [h]	bioavailability [8] [%]	half-life [9] [h]	bioavailability [10] [%]	SMILES	ED50 (Mus sp.) [µg/cm²]
1.1	1.3	0.5	50	4	1000	< 300						O=C(O)COC[C@H](O)[C@H](O)/C=C/C=C/C=C/C=C/[C@H](O)COc1ccc(F)cc1	
1.8	0.1	0.5	58	28	900							O=C(O)CCC[C@H](O)[C@H](O)/C=C/C=C/C#C/C=C/[C@@H](O)COc1ccc(F)cc1	
1.1	0.2	1	28		1800		13					O=C(O)CCCC(O)C(O)/C=C/C=C/C=C/C=C/[C@H](O)COc1ccc(F)cc1 (single isomer, unassigned)	
2.2	2.3	1.3	7		7000			2.7	40	3.2	14	O=C(O)COC[C@H](O)[C@H](O)/C=C/C=C/C#C/C=C/[C@H](O)COc1ccc(F)cc1	< 300
0.5	0.3	0.5	51	12	1000							COC(=O)CCCC(O)C(O)/C=C/C=C/C=C/C=C/[C@H](O)COc1ccc(F)cc1 (single isomer, unassigned)	
